Tests used:
Homo sapiens [1] = species on record: Homo sapiens; test: Selectivity for human recombinant adenosine A2B receptor over human recombinant adenosine A1 receptor
Adenosine receptor A2b = biological target: T1, Adenosine receptor A2b (Homo sapiens, UniProt P29275); test: Displacement of [3H]ZM-241385 from human recombinant adenosine A2B receptor expressed in HEK293 cells; format: cell-based
T1 sequence (P29275 whole entry): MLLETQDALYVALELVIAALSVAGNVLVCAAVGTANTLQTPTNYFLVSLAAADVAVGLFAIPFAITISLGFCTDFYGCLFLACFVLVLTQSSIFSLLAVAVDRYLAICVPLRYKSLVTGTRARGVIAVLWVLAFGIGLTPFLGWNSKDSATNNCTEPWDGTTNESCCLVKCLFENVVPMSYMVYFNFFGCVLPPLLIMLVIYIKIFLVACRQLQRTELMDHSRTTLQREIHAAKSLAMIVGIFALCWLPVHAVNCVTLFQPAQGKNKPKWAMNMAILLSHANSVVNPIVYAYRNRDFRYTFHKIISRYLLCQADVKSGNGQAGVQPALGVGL
How it was run: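 Membranes from HEK293 cells stably expressing human A2B receptor; competition with 10 nM radioligand, 50 µg membrane protein, in 50 mM Tris/1 mM EDTA with 1 U/mL adenosine deaminase, 25 °C for 90 min with gentle agitation; filtration, four ice-cold Tris/MgCl2 washes. Nonspecific binding defined with 10 µM unlabelled ligand; Ki calculated.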

Adenosine receptor A1 = biological target: T2, Adenosine receptor A1 (Homo sapiens, UniProt P30542); test: Displacement of [3H]CPX from human recombinant adenosine A1 receptor expressed in CHO cells; format: cell-based
T2 sequence (P30542 whole entry): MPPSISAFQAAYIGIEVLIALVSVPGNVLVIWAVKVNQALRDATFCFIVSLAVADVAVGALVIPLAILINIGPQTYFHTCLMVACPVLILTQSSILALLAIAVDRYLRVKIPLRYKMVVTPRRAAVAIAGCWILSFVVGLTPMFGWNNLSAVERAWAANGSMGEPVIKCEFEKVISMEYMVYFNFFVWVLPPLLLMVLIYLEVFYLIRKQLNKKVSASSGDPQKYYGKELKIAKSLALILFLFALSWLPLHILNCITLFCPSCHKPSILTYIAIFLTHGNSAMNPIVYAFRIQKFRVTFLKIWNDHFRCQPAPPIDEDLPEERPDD
How it was run: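 CHO cell membranes stably expressing human A1 receptor; 0.5 nM [3H]CPX competed with test compound in 50 mM Tris/1 mM EDTA plus 1 U/mL adenosine deaminase, 25 °C, 90 min, gentle agitation; filtration and four ice-cold Tris/MgCl2 washes. Nonspecific binding defined with 1 µM CPX; Ki values derived.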

Adenosine receptor A2a = Adenosine receptor A2a (Homo sapiens, UniProt P29274); test: Displacement of [3H]ZM-241385 from human recombinant adenosine A2A receptor expressed in HEK293 cells; format: cell-based
How it was run: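 Membranes from HEK293 cells stably expressing human A2A receptor; 2 nM radioligand competed in 50 mM Tris/1 mM EDTA with 1 U/mL adenosine deaminase for 90 min at 25 °C with agitation; filtration, four ice-cold Tris/MgCl2 washes. Nonspecific binding defined with 1 µM unlabelled ligand; Ki computed.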

Adenosine receptor A3 = biological target: T3, Adenosine receptor A3 (Homo sapiens, UniProt P0DMS8); test: Displacement of [125I]ABMECA from human recombinant adenosine A3 receptor expressed in CHO cells; format: cell-based
T3 sequence (P0DMS8 whole entry): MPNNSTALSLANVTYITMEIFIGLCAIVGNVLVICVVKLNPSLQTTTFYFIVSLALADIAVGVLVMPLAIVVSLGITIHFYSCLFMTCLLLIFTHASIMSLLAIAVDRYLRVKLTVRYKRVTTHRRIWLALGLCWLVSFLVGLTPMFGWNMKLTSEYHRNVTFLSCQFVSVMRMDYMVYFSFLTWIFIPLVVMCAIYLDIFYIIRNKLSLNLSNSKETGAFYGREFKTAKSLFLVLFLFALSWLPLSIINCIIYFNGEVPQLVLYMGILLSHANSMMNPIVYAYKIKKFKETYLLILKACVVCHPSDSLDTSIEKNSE
How it was run: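 Human A3 receptor stably expressed in CHO cells; membranes incubated with 0.1 nM 125I-AB-MECA and test compound in 50 mM Tris, 1 mM EDTA, 10 mM MgCl2 plus 1 U/mL adenosine deaminase, 25 °C, 90 min; filtration, four ice-cold washes. Nonspecific binding defined with 1 µM IB-MECA; Ki determined.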

Homo sapiens [2] = species on record: Homo sapiens; test: Selectivity for human recombinant adenosine A2B receptor over human recombinant adenosine A2A receptor
Homo sapiens [3] = species on record: Homo sapiens; test: Selectivity for human recombinant adenosine A2B receptor over human recombinant adenosine A3 receptor

Sequence of Adenosine receptor A2a (P29274 whole entry): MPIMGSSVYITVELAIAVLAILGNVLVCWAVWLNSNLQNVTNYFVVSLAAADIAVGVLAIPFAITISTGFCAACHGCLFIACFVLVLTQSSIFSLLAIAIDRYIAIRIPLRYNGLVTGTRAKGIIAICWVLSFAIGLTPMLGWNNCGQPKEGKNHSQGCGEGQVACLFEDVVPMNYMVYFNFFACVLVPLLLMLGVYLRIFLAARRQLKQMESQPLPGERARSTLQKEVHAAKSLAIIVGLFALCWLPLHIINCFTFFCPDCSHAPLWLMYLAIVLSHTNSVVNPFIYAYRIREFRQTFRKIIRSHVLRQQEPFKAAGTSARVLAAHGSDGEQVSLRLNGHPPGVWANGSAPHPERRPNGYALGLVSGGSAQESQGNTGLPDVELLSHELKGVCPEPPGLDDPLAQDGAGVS

SMILES | Ratio Ki (Homo sapiens [1]) | Ki (Adenosine receptor A2b) | Ki (Adenosine receptor A1) | Ki (Adenosine receptor A2a) | Ki (Adenosine receptor A3) | Ratio Ki (Homo sapiens [2]) | Ratio Ki (Homo sapiens [3])
CCCn1c(=O)c2[nH]c(-c3cnn(Cc4cc(-c5ccc(C(F)(F)F)cc5)on4)c3)nc2n(CC)c1=O | 87 | 25 nM | 2190 nM | 2370 nM | 3810 nM | 94 | 152
Cn1c(=O)n(CC2CC2)c(=O)c2[nH]c(-c3cnn(Cc4ccccc4)c3)nc21 | 14 | 11 nM | 154 nM | 149 nM | 91 nM | 13 | 8
CC(C)Cn1c(=O)c2[nH]c(-c3cnn(Cc4cccc(F)c4)c3)nc2n(C)c1=O | 6 | 60 nM | 352 nM | 301 nM | 107 nM | 5 | 2
CCn1c(=O)n(CC2CC2)c(=O)c2[nH]c(-c3cnn(Cc4ccccc4)c3)nc21 | 11 | 27 nM | 314 nM | 181 nM | – | 6 | –
CCCn1c(=O)c2[nH]c(-c3cnn(Cc4cccc(F)c4)c3)nc2n(CC)c1=O | 34 | 35 nM | 1200 nM | 2500 nM | 950 nM | 71 | 27
CCn1c(=O)c2[nH]c(-c3cnn(Cc4cccc(F)c4)c3)nc2n(C)c1=O | 58 | 6 nM | 350 nM | 231 nM | 282 nM | 38 | 47
CCCCn1c(=O)c2[nH]c(-c3cnn(Cc4ccccc4)c3)nc2n(C)c1=O | 13 | 30 nM | 416 nM | 247 nM | – | 8 | –
CCCn1c(=O)c2[nH]c(-c3cnn(Cc4ccccn4)c3)nc2n(CC)c1=O | 9 | 46 nM | 410 nM | 411 nM | – | 9 | –
CCCn1c(=O)c2[nH]c(-c3cnn(Cc4cc(-c5ccc(Cl)cc5)on4)c3)nc2n(CC)c1=O | 5 | 42 nM | 200 nM | 781 nM | – | 18 | –
Cn1c(=O)c2[nH]c(-c3cnn(Cc4cccc(F)c4)c3)nc2n(C)c1=O | 17 | – | – | – | – | 7 | –
CCCCn1c(=O)c2[nH]c(-c3cnn(Cc4cccc(F)c4)c3)nc2n(C)c1=O | 11 | 26 nM | 305 nM | 217 nM | – | 8 | –
CCn1c(=O)c2[nH]c(-c3cnn(Cc4cccc(C(F)(F)F)c4)c3)nc2n(C)c1=O | 45 | 6 nM | 274 nM | 234 nM | 262 nM | 39 | 43
CCCn1c(=O)c2[nH]c(-c3cnn(Cc4noc(-c5ccc(Cl)cc5)n4)c3)nc2n(CC)c1=O | > 18 | 335 nM | > 6000 nM | > 5000 nM | – | > 15 | –
CCn1c(=O)n(CC2CC2)c(=O)c2[nH]c(-c3cn[nH]c3)nc21 | 2 | 38 nM | 76 nM | 234 nM | – | 6 | –
Cn1c(=O)n(CC2CC2)c(=O)c2[nH]c(-c3cnn(Cc4cccc(C(F)(F)F)c4)c3)nc21 | 8 | 21 nM | 167 nM | 312 nM | 160 nM | 15 | 7
CCCn1c(=O)c2[nH]c(-c3cnn(Cc4ccccc4)c3)nc2n(C)c1=O | 30 | 19 nM | 582 nM | 125 nM | – | 6 | –
CCCn1c(=O)c2[nH]c(-c3cnn(Cc4cccc(F)c4)c3)nc2n(CCC)c1=O | 13 | – | – | – | – | 17 | 4

SMILES | Ratio Ki (Homo sapiens [1]) | Ki (Adenosine receptor A2b) | Ki (Adenosine receptor A1) | Ki (Adenosine receptor A2a) | Ki (Adenosine receptor A3) | Ratio Ki (Homo sapiens [2]) | Ratio Ki (Homo sapiens [3])
CCn1c(=O)c2[nH]c(-c3cnn(Cc4ccccc4)c3)nc2n(C)c1=O | 130 | 2 nM | 260 nM | 73 nM | 92 nM | 36 | 46
CCn1c(=O)c2nc(-c3cnn(Cc4cccc(F)c4)c3)[nH]c2n(CC)c1=O | 76 | – | – | – | – | 58 | 91
CCn1c(=O)n(CC2CC2)c(=O)c2[nH]c(-c3cnn(Cc4ccc(C(F)(F)F)nc4)c3)nc21 | 80 | 16 nM | 1280 nM | 2280 nM | 400 nM | 142 | 25
CCn1c(=O)n(CC2CC2)c(=O)c2[nH]c(-c3cnn(Cc4cccc(C(F)(F)F)c4)c3)nc21 | 10 | 22 nM | 218 nM | 272 nM | 326 nM | 12 | 15
CCCn1c(=O)c2[nH]c(-c3cnn(Cc4ccccc4)c3)nc2n(CC)c1=O | 9 | 31 nM | 275 nM | 261 nM | – | 8 | –
CCCn1c(=O)c2[nH]c(-c3cnn(Cc4cccc(C(F)(F)F)c4)c3)nc2n(C)c1=O | 31 | 14 nM | 441 nM | 450 nM | 408 nM | 32 | 29
CCCn1c(=O)c2[nH]c(-c3cn[nH]c3)nc2n(CC)c1=O | 4 | 49 nM | 178 nM | 496 nM | – | 10 | –
CCn1c(=O)n(CC(C)C)c(=O)c2[nH]c(-c3cn[nH]c3)nc21 | 2 | 141 nM | 348 nM | 1220 nM | – | 9 | –
CC(C)Cn1c(=O)c2[nH]c(-c3cnn(Cc4ccccc4)c3)nc2n(C)c1=O | 16 | 21 nM | 347 nM | 408 nM | 204 nM | 19 | 9
Cn1c(=O)c2nc(-c3cnn(Cc4cccc(C(F)(F)F)c4)c3)[nH]c2n(C)c1=O | 992 | – | – | – | – | 686 | 100
CC(C)Cn1c(=O)c2[nH]c(-c3cn[nH]c3)nc2n(C)c1=O | 9 | 42 nM | 376 nM | 1390 nM | – | 33 | –
CCCn1c(=O)c2[nH]c(-c3cnn(Cc4cccc(C(F)(F)F)c4)c3)nc2n(CCC)c1=O | 12 | – | – | – | – | 28 | 10
CCCn1c(=O)c2[nH]c(-c3cnn(Cc4ccc[n+]([O-])c4)c3)nc2n(CC)c1=O | 2 | 506 nM | 1120 nM | 1950 nM | – | 4 | –
CCCn1c(=O)c2[nH]c(-c3cnn(Cc4cccnc4)c3)nc2n(CC)c1=O | 23 | 22 nM | 522 nM | 312 nM | – | 14 | –
CC(C)Cn1c(=O)c2[nH]c(-c3cnn(Cc4cccc(C(F)(F)F)c4)c3)nc2n(C)c1=O | 3 | 199 nM | 617 nM | 633 nM | – | 3 | –
CCn1c(=O)c2[nH]c(-c3cn[nH]c3)nc2n(C)c1=O | – | 120 nM | – | – | – | – | –
CCn1c(=O)c2nc(-c3cnn(Cc4cccc(C(F)(F)F)c4)c3)[nH]c2n(CC)c1=O | 44 | – | – | – | – | 34 | 34
